Assay results taken from ChEMBL document CHEMBL1135440, “(+)-Dinapsoline: an efficient synthesis and pharmacological profile of a novel dopamine agonist” (J Med Chem, 2002).

Columns and labels:
Rattus norvegicus [1] = assay: In vivo number of rotations at a dose of 2 mg/kg administered subcutaneously to Sprague-Dawley rats; type: functional; conditions: route subcutaneous
Method in brief: (§1)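 Sprague-Dawley rats with unilateral 6-OHDA lesions of medial forebrain bundle, prescreened for rotation to amphetamine (5 mg/kg: 800 rotations/3 h) and apomorphine (0.2 mg/kg: 100 rotations/1 h). Subcutaneous dosing; rotations counted over 10 h, mean ± sem, n 5–10 per group. Each rat received four treatments, weekly, counterbalanced order.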

Rattus norvegicus [2] = assay: In vivo number of rotations at a dose of 0.2 mg/kg administered subcutaneously to Sprague-Dawley rats; type: functional; conditions: route subcutaneous; method in brief: as §1
[3] = In vitro intrinsic activity which is the ratio of the cyclase response of compound relative to that of dopamine; type: functional
Method in brief: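 cAMP accumulation in SK-N-MC cells (endogenous D1), varying compound concentrations with 1 mM IBMX, 10 min at 37 °C, cAMP by radioimmunoassay, nonlinear curve fitting. Intrinsic activity taken as ratio of compound maximal cyclase response to that of dopamine.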

SK-N-MC [4] = assay: In vitro adenylate cyclase response in neuroblastoma cell line SK-N-MC; type: functional, cell-based; conditions: Homo sapiens
Method in brief: (§2)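 SK-N-MC human neuroblastoma cells with endogenous D1 receptor, seeded at 10⁵ cells/mL 1 day before assay (37 °C, 5% CO₂). Cells exposed to varying compound concentrations in assay buffer with 1 mM IBMX, 10 min at 37 °C; stopped with 0.1 N HCl; cAMP measured by radioimmunoassay; dose-response curves fitted by nonlinear regression.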

SK-N-MC [5] = assay: In vitro adenylate cyclase response in neuroblastoma cell line; type: functional, cell-based; conditions: Homo sapiens; method in brief: as §2

Row | SMILES | Rotations/10 h (Rattus norvegicus [1]) | Rotations/10 h (Rattus norvegicus [2]) | Intrinsic activity [3] | EC50 (SK-N-MC [4]) [nM] | EC50 (SK-N-MC [5]) [nM]
1 | Oc1ccc2c(c1O)Cc1cccc3c1C2CNC3 (racemic) | 4800 | 1900 | 1.2 | 190 | 
2 | CCCc1cc2c(s1)CN[C@@H]1CCc3cc(O)c(O)cc3[C@@H]21 [A-86929] | 4200 | 1100 |  |  | 
3 | Oc1ccc2c(c1O)Cc1cccc3c1[C@@H]2CNC3 | 7 | 8 |  |  | > 10000
4 | Oc1ccc2c(c1O)Cc1cccc3c1[C@H]2CNC3 | 7000 | 4100 | 1 |  | 220
